Compound activity deposited in PubChem BioAssay by several laboratories.
Compounds with a hit are over-represented: about 1.5% of the library has one in this group of screens.
PKA-R1A activ = activates the PKA-R1A holoenzyme complex | P00514+P68181 | activation, % at 11.4 µM | AID 504707 | PKA-R1A dissociation, Cy5-IP20 fluorescence polarization; scaled: DMSO 0%, 113 µM cGMP 100% | actives 0.083% (n = 340,000);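 active = percent activation above the mean of all tested compounds plus 3 SD, cut at about 19% in these data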;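 note: higher means more PKAc released from R1A so a rise in polarization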
Tb MetRS inh = blocks T. brucei methionyl-tRNA synthetase activity; purified T. brucei MetRS, ATP depletion, Kinase-Glo luminescence; inhibition, % at 11.9 µM; actives 0.4% (n = 360,000); AID 624268;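 active = inhibition above a per-plate cutoff of the control wells' mean inhibition plus 3 SD, cut at about 5.5% in these data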
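Dosing: 11.9 µM compound single dose, 0.9% DMSO; Assay system: purified T. brucei MetRS enzyme; Measured by: Kinase-Glo luciferase luminescence reporting remaining unconsumed ATP; Schedule: 15 min plus 2 h at 25 °C.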
PKA-R2B act = activators of human PKA-R2B complex. actives 0.079% (n = 340,000). activation, % at 11.4 µM. PKA-R2B holoenzyme dissociation, Cy5-IP20 fluorescence polarization; R2B truncated from residue 108, S112A mutant; 0% DMSO only, 100% 113 µM cGMP. AID 504700. P22694+P31323;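 active = activation above a cutoff set at the mean over all compounds plus 3 SD, cut at about 18% in these data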;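 note: higher means more holoenzyme dissociation and a rise in polarization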
Rin1 Abl inh = blocks binding of human Rin1 to Abl; TR-FRET Rin1/Abl binding, biochemical; inhibition, % at 7.35 µM; actives 0.4% (n = 360,000); AID 588664; in the data active = inhibition above about 5%, passing the limit was not always enough
Cardio protect = modulators protecting cardiomyocytes from myocardial damage. H9c2 cardiomyocytes, H2O2 injury protection, ATPLite, 2 h. protection from H2O2 cell death, % at 20 µM. actives 0.63% (n = 360,000);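 active = compounds giving at least 50% protection of heart cells from peroxide-induced death in the single-dose screen, raw or plate-pattern-corrected value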
Rin1-Abl confirm = confirmation of inhibitors of human Rin1-Abl interaction; shares compounds with Rin1 Abl inh; TR-FRET Rin1-Abl binding, purified proteins; inhibition, % at 7.35 µM; actives 49% (n = 1,300); AID 602124
GFP quencher = quenches GFP fluorescence, counter-screen for Rin1-Abl inhibitors; shares compounds with Rin1 Abl inh; inhibitors/quenchers counterscreen; inhibition, % at 6.75 µM; actives 8.5% (n = 1,300);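 note: ABL1-eGFP fusion protein alone without its partner RIN1-SBP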
GFP quench DR = GFP fluorescence interference dose response; shares compounds with Rin1 Abl inh; GFP fluorescence interference/quenching counterscreen; 230 tested, under 10 active; IC50, µM; AID 602182; call rule not given here;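 note: ABL1-eGFP fusion protein alone without its RIN1 binding partner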
Large screens that a line does not name were inactive (follow-up assays come after a bar, where shown). Cut-off read from the data, not from the text of the source, unless noted: active = inhibition above about 6.5%; inactive = the rest.

CC1CCCCN1CCNC(=O)c1cc2c(-c3ccccc3F)nn(C)c2s1 (stereo unspecified)	none
CC(=O)Nc1ccc(-c2ccnc3c2CC(C(=O)Nc2cccnc2)O3)cc1 (stereo unspecified)	none (no result: PKA-R1A activ, PKA-R2B act)
CCCCc1ccc(/C(C)=N/Nc2cc(N3CCOCC3)nc(C)n2)cc1	none
COc1ccc(CCC(=O)OCC(=O)Nc2c(C)n(C)n(-c3ccccc3)c2=O)cc1	none
C/C(=N/NS(=O)(=O)c1ccc(Br)cc1)c1cccc(NC(=O)C2CC2)c1	none
Cn1c(=O)c2c(nc(SCCCC#N)n2Cc2c(F)cccc2Cl)n(C)c1=O	Rin1 Abl inh 7.2 | Rin1-Abl confirm 9.2 | GFP quencher inactive
C=CCn1c(C)nnc1SCC(=O)Nc1nc(C)c(C(=O)N(C)C)s1	Rin1 Abl inh 12.8 | Rin1-Abl confirm inactive | GFP quencher inactive
CCN(CC)C(=O)CSc1nc(N)c(C#N)c(-c2cccs2)c1C#N	none
O=C(CSc1nnc(NC(=O)c2ccc(F)cc2F)s1)NC1CC1	none
CCN(CC)CCCNC(=O)C1c2ccccc2Oc2ccccc21	Rin1 Abl inh 5.0 | Rin1-Abl confirm inactive | GFP quencher inactive
COc1ccc(COc2cc(-c3cccc(OC)c3)nc3ccc(NC(=O)c4ccc(Cl)cc4)cc23)cc1	none
CC1NC(=O)NC1CCCCCC(=O)Nc1ccc(F)c(Cl)c1 (stereo unspecified)	Rin1 Abl inh 85.9 | Rin1-Abl confirm 96.8 | GFP quencher inactive | GFP quench DR inactive
CC(=O)c1ccccc1C(=O)N1CCCC(CCC(=O)N2CCN(c3ccccn3)CC2)C1 (stereo unspecified)	Rin1 Abl inh 7.9 | Rin1-Abl confirm inactive | GFP quencher inactive
NC(=O)NC(CC(=O)OCC(=O)Nc1nnc(-c2ccccc2)o1)c1ccc(Cl)cc1 (stereo unspecified)	none
O=c1c2ccccc2ncn1Cc1ccc(Cl)cc1	none
O=S(=O)(Nc1cccc(S(=O)(=O)N2CCCCCC2)c1)c1ccc(F)cc1F	none
Cc1cccc(C(=O)Nc2cccc(C(=O)N/N=C/c3ccccn3)c2)c1	Rin1 Abl inh 19.0 | Rin1-Abl confirm inactive | GFP quencher inactive
Cc1ccc(OCCn2c(C)nc3ccccc32)cc1	none
O=c1c(O)c(-c2ccccc2)oc2cc(O)cc(O)c12	none
COCc1ccc([C@@H]2C[C@H]3CN(Cc4ccccc4C)C(=O)[C@]34CCCN24)o1	none
COc1ccccc1N(C(=O)c1snc(C(N)=O)c1N)C(C(=O)NCc1ccccc1)c1ccc(O)cc1 (stereo unspecified)	Rin1 Abl inh 22.4 | Rin1-Abl confirm 22.5 | GFP quencher inactive | GFP quench DR inactive
COc1ccccc1CNC(=O)COC(=O)c1ccc(Cl)c(N)c1	none
O=C(N/C(=C/c1ccc(Cl)cc1)c1nc2ccccc2[nH]1)c1ccco1	none
Cc1ccc(-c2nc(NCc3ccc(F)cc3)n(S(C)(=O)=O)n2)cc1	none
Cc1nc(N2CCN(C(=O)c3ccco3)CC2)c2oc3ccccc3c2n1	none
COc1ccc(N(C(=O)c2snc(C(N)=O)c2N)C(C(=O)NCc2ccccc2)c2ccc(F)cc2)c(OC)c1 (stereo unspecified)	Rin1 Abl inh 9.9 | Rin1-Abl confirm 10.8 | GFP quencher inactive
Nc1nc(-c2ccc([N+](=O)[O-])cc2)cc(=O)[nH]1	Rin1 Abl inh 13.5 | Rin1-Abl confirm 11.2 | GFP quencher inactive
C=CCn1c(Cc2ccccc2)n[nH]c1=S	none
O=C(CC1SCCNC1=O)Nc1ccc(F)c(Cl)c1 (stereo unspecified)	Rin1 Abl inh 20.7 | Rin1-Abl confirm 20.8 | GFP quencher inactive | GFP quench DR inactive
COc1ccc(/C=N/NC(=O)COc2ccc(Cl)cc2Cl)cc1Cn1nc(C)cc1C	Rin1 Abl inh 9.4 | Rin1-Abl confirm inactive | GFP quencher inactive
O=c1cc(N/N=C/c2ccccc2)[nH]c(=O)[nH]1	none
C[C@H](CO)N1C[C@H](C)[C@@H](CN(C)Cc2ccc(Oc3ccccc3)cc2)Oc2c(NC(=O)c3ccncc3)cccc2C1=O	Rin1 Abl inh 30.3 | Rin1-Abl confirm 27.8 | GFP quencher inactive
c1ccc2[nH]c(SCc3cn4ccccc4n3)nc2c1	Rin1 Abl inh 5.6 | Rin1-Abl confirm inactive | GFP quencher inactive
NC(=O)COC(=O)CCCSc1nc2ccccc2s1	Rin1 Abl inh 11.4 | Rin1-Abl confirm 11.3 | GFP quencher inactive
CC(=O)N1c2ccc(S(=O)(=O)N3CCC(C(=O)NCCc4ccc(Cl)cc4)CC3)cc2CC1C (stereo unspecified)	Rin1 Abl inh 9.8 | Rin1-Abl confirm inactive | GFP quencher inactive
Cc1cc(C)nc(NS(=O)(=O)c2ccc(NC(=O)CCC(=O)O)cc2)n1	none
Cc1ccc(-n2c(SCC(=O)N3CCCc4ccccc43)nnc2-c2cccnc2)c(C)c1	Rin1 Abl inh 8.7 | Rin1-Abl confirm 13.3 | GFP quencher inactive
CN1C(=O)C2(c3ccccc31)c1c(oc3ccccc3c1=O)C(=O)N2CCCO (stereo unspecified)	none
O=C(/C=C/c1ccc(O)c(O)c1)OC1C(O)CC(OC(=O)/C=C/c2ccc(O)c(O)c2)(C(=O)O)CC1O (stereo unspecified)	Rin1 Abl inh 23.2 | Rin1-Abl confirm 30.9 | GFP quencher inactive | GFP quench DR inactive
CCC(CO)Oc1cc(NC(=O)c2ccccc2Cl)c2ncn(C(C)C)c2c1 (stereo unspecified)	none
Cc1ccc(-n2c(SCc3cc(=O)n4ccsc4n3)nnc2-c2cccnc2)c(C)c1	Rin1 Abl inh 16.6 | Rin1-Abl confirm 19.2 | GFP quencher inactive | GFP quench DR inactive
C#CCOC(=O)CCCC(=O)NCCCCCCCC	Rin1 Abl inh 6.6 | Rin1-Abl confirm inactive | GFP quencher inactive
CCc1cccc(NC(=O)CCCCCC2NC(=O)NC2C)c1 (stereo unspecified)	Rin1 Abl inh 96.9 | Rin1-Abl confirm 99.5 | GFP quencher inactive | GFP quench DR inactive
